# ChEMBL document CHEMBL1126604, “Synthesis and antiviral activity of 5-thien-2-yl-2'-deoxyuridine analogues” (1993)
# What was measured:
# Type in all cases: functional
# Cytomegalovirus [1] = assay: Minimum inhibitory concentration required to reduce cytomegalo virus (CMV (AD-169)) virus-induced cytopathicity by 50%; settings: Human betaherpesvirus 5
# Cytomegalovirus [2] = assay: Minimum inhibitory concentration required to reduce cytomegalo virus (CMV (Davis)) virus-induced cytopathicity by 50%; settings: Human betaherpesvirus 5
# Human alphaherpesvirus 1 [3] = assay: Minimum inhibitory concentration required to reduce herpes simplex virus-1 (HSV-1 (KOS)) virus-induced cytopathicity by 50%
# Human alphaherpesvirus 1 [4] = assay: Minimum inhibitory concentration required to reduce herpes simplex virus-1 (HSV-1 (McIntyre)) virus-induced cytopathicity by 50%
# Human alphaherpesvirus 2 [5] = assay: Minimum inhibitory concentration required to reduce herpes simplex virus-2 (HSV-2 (G)) virus-induced cytopathicity by 50%
# Human alphaherpesvirus 2 [6] = assay: Minimum inhibitory concentration required to reduce herpes simplex virus-2 (HSV-2 (Lyons)) virus-induced cytopathicity by 50%
# Human alphaherpesvirus 1 [7] = assay: Minimum inhibitory concentration required to reduce thymidine kinase deficient-HSV-1 (VMW 1837) virus-induced cytopathicity by 50%
# Human alphaherpesvirus 3 [8] = assay: Minimum inhibitory concentration required to reduce TK-VZV (07-1) virus-induced cytopathicity by 50%
# Human alphaherpesvirus 3 [9] = assay: Minimum inhibitory concentration required to reduce TK-VZV (YS/R) virus-induced cytopathicity by 50%
# [10] = system: Vesicular stomatitis virus; assay: Minimum inhibitory concentration required to reduce VSV virus-induced cytopathicity by 50%
# Vaccinia virus = assay: Minimum inhibitory concentration required to reduce vaccinia virus (VV) virus-induced cytopathicity by 50%; settings: Orthopoxvirus vaccinia
# Human alphaherpesvirus 3 [11] = assay: Minimum inhibitory concentration required to reduce Varicella-Zoster virus (VZV (Oka)) virus-induced cytopathicity by 50%
# Human alphaherpesvirus 1 [12] = assay: Minimum inhibitory concentration required to reduce herpes simplex virus-1 (HSV-1 (F)) virus-induced cytopathicity by 50%
# Cell line [13] = assay: Minimum concentration required to cause a microscopically detectable alteration of cell morphology; settings: Homo sapiens
# In short: (§1)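 Cytotoxicity read as the minimum concentration causing a microscopically detectable alteration of normal cell morphology. Cells were human embryonic skin-muscle (E6SM) or human embryonic lung (HEL), seeded in 96-well plates.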
# [14] = (§2) Minimum inhibitory concentration required to reduce virus-induced cell growth by 50%; settings: Homo sapiens
# Human alphaherpesvirus 2 [15] = assay: Minimum inhibitory concentration required to reduce herpes simplex virus-2 (HSV-2 (196)) virus-induced cytopathicity by 50%
# Human alphaherpesvirus 1 [16] = assay: Minimum inhibitory concentration required to reduce TK-HSV-1 (B2006) virus-induced cytopathicity by 50%
# Human alphaherpesvirus 1 [17] = assay: Minimum inhibitory concentration required to reduce thymidine kinase deficient-HSV-1 (B2006) virus-induced cytopathicity by 50%
# Mus musculus [18] = assay: Survival of mice after intraperitoneal infection with HSV-1 (KOS) and oral administration of 25 mg/kg at day 20
# In short: (§3)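 Mice were infected intraperitoneally with HSV-1 (KOS), 10 mice per group. Drug was given by oral gavage once daily for 5 days, starting on the day of infection, at 25, 100 or 250 mg/kg per day. Vehicle was a 90:10 suspension of Sirupus Simplex and propylene glycol; the placebo group got the same syrup. Surviving mice were counted over 20 days.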
# Mus musculus [19] = assay: Survival of mice after intraperitoneal infection with HSV-1 (KOS) and oral administration of 100 mg/kg at day 0; in short: as §3
# Mus musculus [20] = assay: Survival of mice after intraperitoneal infection with HSV-1 (KOS) and oral administration of 100 mg/kg at day 12; in short: as §3
# Mus musculus [21] = assay: Survival of mice after intraperitoneal infection with HSV-1 (KOS) and oral administration of 100 mg/kg at day 20; in short: as §3
# Mus musculus [22] = assay: Survival of mice after intraperitoneal infection with HSV-1 (KOS) and oral administration of 100 mg/kg at day 3; in short: as §3
# Mus musculus [23] = assay: Survival of mice after intraperitoneal infection with HSV-1 (KOS) and oral administration of 100 mg/kg at day 6; in short: as §3
# Mus musculus [24] = assay: Survival of mice after intraperitoneal infection with HSV-1 (KOS) and oral administration of 100 mg/kg at day 9; in short: as §3
# Mus musculus [25] = assay: Survival of mice after intraperitoneal infection with HSV-1 (KOS) and oral administration of 25 mg/kg at day 0; in short: as §3
# Mus musculus [26] = assay: Survival of mice after intraperitoneal infection with HSV-1 (KOS) and oral administration of 25 mg/kg at day 12; in short: as §3
# Mus musculus [27] = assay: Survival of mice after intraperitoneal infection with HSV-1 (KOS) and oral administration of 25 mg/kg at day 3; in short: as §3
# Mus musculus [28] = assay: Survival of mice after intraperitoneal infection with HSV-1 (KOS) and oral administration of 25 mg/kg at day 6; in short: as §3
# Mus musculus [29] = assay: Survival of mice after intraperitoneal infection with HSV-1 (KOS) and oral administration of 25 mg/kg at day 9; in short: as §3
# Mus musculus [30] = assay: Survival of mice after intraperitoneal infection with HSV-1 (KOS) and oral administration of 250 mg/kg at day 0; in short: as §3
# Mus musculus [31] = assay: Survival of mice after intraperitoneal infection with HSV-1 (KOS) and oral administration of 250 mg/kg at day 12; in short: as §3
# Mus musculus [32] = assay: Survival of mice after intraperitoneal infection with HSV-1 (KOS) and oral administration of 250 mg/kg at day 20; in short: as §3
# Mus musculus [33] = assay: Survival of mice after intraperitoneal infection with HSV-1 (KOS) and oral administration of 250 mg/kg at day 3; in short: as §3
# Mus musculus [34] = assay: Survival of mice after intraperitoneal infection with HSV-1 (KOS) and oral administration of 250 mg/kg at day 9; in short: as §3
# Mus musculus [35] = assay: Survival of mice after intraperitoneal infection with HSV-1 (KOS) and oral administration of 250 mg/kg at day 6; in short: as §3
# Cell line [36] = assay: Minimum concentration required to cause a microscopically detectable alteration of human cells morphology; in short: as §1
# Cell line [37] = assay: as §2; settings: Homo sapiens
# In short: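 Cytotoxicity was measured as inhibition of cell growth in E6SM or HEL cells seeded in 96-well plates.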
Structure (SMILES),MIC (Cytomegalovirus [1]) [µg/mL],MIC (Cytomegalovirus [2]) [µg/mL],MIC (Human alphaherpesvirus 1 [3]) [µg/mL],MIC (Human alphaherpesvirus 1 [4]) [µg/mL],MIC (Human alphaherpesvirus 2 [5]) [µg/mL],MIC (Human alphaherpesvirus 2 [6]) [µg/mL],MIC (Human alphaherpesvirus 1 [7]) [µg/mL],MIC (Human alphaherpesvirus 3 [8]) [µg/mL],MIC (Human alphaherpesvirus 3 [9]) [µg/mL],MIC [10] [µg/mL],MIC (Vaccinia virus) [µg/mL],MIC (Human alphaherpesvirus 3 [11]) [µg/mL],MIC (Human alphaherpesvirus 1 [12]) [µg/mL],MIC (Cell line [13]) [µg/mL],MIC [14] [µg/mL],MIC (Human alphaherpesvirus 2 [15]) [µg/mL],MIC (Human alphaherpesvirus 1 [17]) [µg/mL],MIC (Cell line [36]) [µg/mL],other results
C#Cc1ccc(-c2cn([C@H]3C[C@H](O)[C@@H](CO)O3)c(=O)[nH]c2=O)s1,> 10,> 10,0.4,0.2,> 200,> 200,> 200,5,17,> 200,> 200,0.25,0.2,400,14,> 200,,,MIC (Human alphaherpesvirus 1 [16]): > 200 µg/mL
Cc1ccc(-c2cn([C@H]3C[C@H](O)[C@@H](CO)O3)c(=O)[nH]c2=O)s1,> 40,> 40,0.2,0.7,50,20,150,> 40,> 40,> 400,> 200,0.08,0.2,> 200,> 50,150,400,,
O=c1[nH]c(=O)n(C2O[C@H](CO)[C@@H](O)[C@@H]2O)cc1-c1ccc(Br)s1 (stereo partly specified),30,35,0.08,0.02,70,20,> 100,40,40,> 100,20,0.05,0.07,> 40,> 50,70,> 100,,No. of mice (Mus musculus [18]): 2; No. of mice (Mus musculus [19]): 10; No. of mice (Mus musculus [20]): 1; No. of mice (Mus musculus [21]): 1; No. of mice (Mus musculus [22]): 10; No. of mice (Mus musculus [23]): 8; No. of mice (Mus musculus [24]): 1; No. of mice (Mus musculus [25]): 10; No. of mice (Mus musculus [26]): 2; No. of mice (Mus musculus [27]): 10; No. of mice (Mus musculus [28]): 10; No. of mice (Mus musculus [29]): 2; No. of mice (Mus musculus [30]): 10; No. of mice (Mus musculus [31]): 5; No. of mice (Mus musculus [32]): 5; No. of mice (Mus musculus [33]): 10; No. of mice (Mus musculus [34]): 5; No. of mice (Mus musculus [35]): 8
O=c1[nH]c(=O)n([C@H]2C[C@H](O)[C@@H](CO)O2)cc1-c1ccc([N+](=O)[O-])s1,> 40,> 40,2,,150,,150,40,> 40,> 200,150,7,,,,,> 200,> 200,MIC (Cell line [37]): > 50 µg/mL
O=c1[nH]c(=O)n([C@H]2C[C@H](O)[C@@H](CO)O2)cc1-c1ccoc1,80,80,0.5,0.07,150,30,> 200,> 40,> 40,> 200,> 40,50,0.5,,> 50,150,100,> 40,
O=c1[nH]c(=O)n(C2O[C@H](CO)[C@@H](O)[C@@H]2O)cc1-c1ccc(Cl)s1 (stereo partly specified),30,70,0.15,0.015,300,150,> 400,60,37,> 400,> 150,0.08,0.05,> 400,> 50,150,> 400,,
